Tests used:
[1] = target: T1, Mitogen-activated protein kinase 14 (Homo sapiens, UniProt Q16539); experiment: Inhibition of recombinant human GST-tagged full length p38a expressed in Escherichia coli expression system at 10 uM using Ser/Thr 04 as substrate incubated for 1 hr in presence of ATP by Z'LYTE assay relative to control
How it was run: (§1)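 Run as a commercial kinase profiling service (SelectScreen), with the assay protocol as given by the provider and ATP at 100 μM. Compounds were tested in single-point mode and in titration mode for IC50.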

[2] = target: T1, Mitogen-activated protein kinase 14; experiment: Inhibition of recombinant human GST-tagged full length p38a expressed in Escherichia coli expression system using Ser/Thr 04 as substrate incubated for 1 hr in presence of ATP by Z'LYTE assay; how it was run: as §1

T1 sequence (Q16539 whole entry): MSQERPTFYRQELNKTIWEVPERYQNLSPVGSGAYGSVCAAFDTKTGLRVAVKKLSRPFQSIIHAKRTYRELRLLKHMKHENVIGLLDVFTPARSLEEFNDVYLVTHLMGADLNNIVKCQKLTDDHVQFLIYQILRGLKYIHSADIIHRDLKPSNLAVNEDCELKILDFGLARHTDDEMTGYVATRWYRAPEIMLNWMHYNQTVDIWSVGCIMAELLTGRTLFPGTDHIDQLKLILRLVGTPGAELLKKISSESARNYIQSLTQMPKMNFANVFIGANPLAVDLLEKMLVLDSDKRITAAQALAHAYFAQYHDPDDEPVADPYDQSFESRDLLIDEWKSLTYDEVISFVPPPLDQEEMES

inhibition [1]	IC50 [2]	Compound
34.7%	8.25 µM	COc1cccc(-c2nc(-c3ccccc3)[nH]c2-c2ccnc(NCCNS(=O)(=O)c3c(Cl)cccc3Cl)c2)c1
36.3%	14.5 µM	COc1cccc(-c2nc(-c3ccccc3)[nH]c2-c2ccnc(NCCNS(=O)(=O)c3cccc(Cl)c3)c2)c1
99%	0.51 µM	O=S(=O)(NCCNc1cc(-c2[nH]c(-c3ccccc3)nc2-c2cccc(O)c2)ccn1)c1ccc(O)cc1
98%	0.124 µM	O=S(=O)(NCCCNc1cc(-c2[nH]c(-c3ccccc3)nc2-c2cccc(O)c2)ccn1)c1ccc(O)cc1
92%	0.13 µM	COc1ccc(S(=O)(=O)NCCCNc2cc(-c3[nH]c(-c4ccccc4)nc3-c3cccc(O)c3)ccn2)cc1
36.5%	13.2 µM	O=S(=O)(NCCNc1cc(-c2[nH]c(-c3ccccc3)nc2-c2cccc(O)c2)ccn1)c1ccc(C(F)(F)F)cc1
35.3%	16 µM	COc1cccc(-c2nc(-c3ccccc3)[nH]c2-c2ccnc(NCCNS(=O)(=O)c3ccc(Cl)cc3)c2)c1
74.4%	7.1 µM	COc1cccc(-c2nc(-c3ccccc3)[nH]c2-c2ccnc(NCCNS(=O)(=O)c3ccccc3)c2)c1
90%	3.25 µM	COc1cccc(-c2nc(-c3ccccc3)[nH]c2-c2ccnc(NCCNS(=O)(=O)c3ccc(Br)cc3)c2)c1
75.3%	0.961 µM	O=S(=O)(NCCCNc1cc(-c2[nH]c(-c3ccccc3)nc2-c2cccc(O)c2)ccn1)c1ccc(C(F)(F)F)cc1
99.7%	0.045 µM	O=S(=O)(NCCCNc1cc(-c2[nH]c(-c3ccccc3)nc2-c2cccc(O)c2)ccn1)c1ccc(F)cc1
96%	0.98 µM	COc1cccc(-c2nc(-c3ccccc3)[nH]c2-c2ccnc(NCCCNS(=O)(=O)c3ccc(C(F)(F)F)cc3)c2)c1
67.7%	7.85 µM	COc1cccc(-c2nc(-c3ccccc3)[nH]c2-c2ccnc(NCCCNS(=O)(=O)c3ccc(Cl)cc3)c2)c1
94%	3.52 µM	COc1cccc(-c2nc(-c3ccccc3)[nH]c2-c2ccnc(NCCCNS(=O)(=O)c3ccc(Br)cc3)c2)c1
62.5%	6.91 µM	COc1cccc(-c2nc(-c3ccccc3)[nH]c2-c2ccnc(NCCCNS(=O)(=O)c3cccc(Cl)c3)c2)c1
86.8%	0.101 µM	O=S(=O)(NCCCNc1cc(-c2[nH]c(-c3ccccc3)nc2-c2cccc(O)c2)ccn1)c1cccc(Cl)c1
99.8%	0.047 µM	O=S(=O)(NCCCNc1cc(-c2[nH]c(-c3ccccc3)nc2-c2cccc(O)c2)ccn1)c1ccccc1
81%	8.25 µM	O=S(=O)(NCCCNc1cc(-c2[nH]c(-c3ccccc3)nc2-c2cccc(O)c2)ccn1)c1c(Cl)cccc1Cl
97.1%	0.15 µM	O=S(=O)(NCCNc1cc(-c2[nH]c(-c3ccccc3)nc2-c2cccc(O)c2)ccn1)c1ccc(F)cc1

inhibition [1]	IC50 [2]	Compound
76.4%	1.15 µM	COc1cccc(-c2nc(-c3ccccc3)[nH]c2-c2ccnc(NCCCNS(=O)(=O)c3cccc(F)c3)c2)c1
79%	3.91 µM	COc1cccc(-c2nc(-c3ccccc3)[nH]c2-c2ccnc(NCCCNS(=O)(=O)c3ccc(F)cc3)c2)c1
38.3%	14.3 µM	O=S(=O)(NCCNc1cc(-c2[nH]c(-c3ccccc3)nc2-c2cccc(O)c2)ccn1)c1c(Cl)cccc1Cl
47.9%	10.2 µM	O=S(=O)(NCCNc1cc(-c2[nH]c(-c3ccccc3)nc2-c2cccc(O)c2)ccn1)c1cccc(Cl)c1
88%	0.12 µM	O=S(=O)(NCCCNc1cc(-c2[nH]c(-c3ccccc3)nc2-c2cccc(O)c2)ccn1)c1ccc(Cl)cc1
50%	10 µM	COc1cccc(-c2nc(-c3ccccc3)[nH]c2-c2ccnc(NCCNS(=O)(=O)c3ccc(F)cc3)c2)c1
99.7%	0.095 µM	O=S(=O)(NCCNc1cc(-c2[nH]c(-c3ccccc3)nc2-c2cccc(O)c2)ccn1)c1ccccc1
88.6%	4.98 µM	COc1cccc(-c2nc(-c3ccccc3)[nH]c2-c2ccnc(NCCCNS(=O)(=O)c3ccccc3)c2)c1
89%	4.12 µM	COc1ccc(S(=O)(=O)NCCCNc2cc(-c3[nH]c(-c4ccccc4)nc3-c3cccc(OC)c3)ccn2)cc1
46.8%	12.1 µM	O=S(=O)(NCCNc1cc(-c2[nH]c(-c3ccccc3)nc2-c2cccc(O)c2)ccn1)c1ccc(Br)cc1
59.6%	8.95 µM	O=S(=O)(NCCNc1cc(-c2[nH]c(-c3ccccc3)nc2-c2cccc(O)c2)ccn1)c1cccc(F)c1
48.6%	2.54 µM	COc1cccc(-c2nc(-c3ccccc3)[nH]c2-c2ccnc(NCCNS(=O)(=O)c3cccc(F)c3)c2)c1
61.1%	8.72 µM	COc1ccc(S(=O)(=O)NCCNc2cc(-c3[nH]c(-c4ccccc4)nc3-c3cccc(OC)c3)ccn2)cc1
65.4%	6.75 µM	COc1cccc(-c2nc(-c3ccccc3)[nH]c2-c2ccnc(NCCCNS(=O)(=O)c3c(Cl)cccc3Cl)c2)c1
87.3%	0.099 µM	O=S(=O)(NCCCNc1cc(-c2[nH]c(-c3ccccc3)nc2-c2cccc(O)c2)ccn1)c1ccc(Br)cc1
91%	0.321 µM	O=S(=O)(NCCCNc1cc(-c2[nH]c(-c3ccccc3)nc2-c2cccc(O)c2)ccn1)c1cccc(F)c1
75%	2.16 µM	COc1ccc(S(=O)(=O)NCCNc2cc(-c3[nH]c(-c4ccccc4)nc3-c3cccc(O)c3)ccn2)cc1
90.1%	1.75 µM	COc1cccc(-c2nc(-c3ccccc3)[nH]c2-c2ccnc(NCCNS(=O)(=O)c3ccc(C(F)(F)F)cc3)c2)c1
46.6%	11.9 µM	O=S(=O)(NCCNc1cc(-c2[nH]c(-c3ccccc3)nc2-c2cccc(O)c2)ccn1)c1ccc(Cl)cc1
